Measurements published in ChEMBL document CHEMBL3596131, “Discovery of a novel trans-1,4-dioxycyclohexane GPR119 agonist series” (Bioorg Med Chem Lett, 2015).
Active and inactive are the calls of the source. The calls are words filed in the database; no cut-off is given here.

Tests used:
[1] = molecular target: T1, Glucose-dependent insulinotropic receptor (Homo sapiens, UniProt Q8TDV5); assay: Agonist activity at human GPR119 by HTRF cAMP assay; type: functional
T1 sequence (Q8TDV5 whole entry): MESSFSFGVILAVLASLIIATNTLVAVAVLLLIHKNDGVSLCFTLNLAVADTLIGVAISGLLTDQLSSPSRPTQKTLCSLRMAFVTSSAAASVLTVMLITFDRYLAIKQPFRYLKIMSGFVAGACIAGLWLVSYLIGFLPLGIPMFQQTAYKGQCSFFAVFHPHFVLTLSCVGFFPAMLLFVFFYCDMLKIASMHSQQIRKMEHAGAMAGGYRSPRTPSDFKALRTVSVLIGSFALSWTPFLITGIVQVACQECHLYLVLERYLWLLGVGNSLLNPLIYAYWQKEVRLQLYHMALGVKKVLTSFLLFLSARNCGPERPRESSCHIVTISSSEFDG

[2] = molecular target: T2, Glucose-dependent insulinotropic receptor (Homo sapiens) (UniProt Q8TDV5); assay: Agonist activity at human GPR119 by HTRF cAMP assay relative to AR231453; type: functional
T2 sequence (whole entry): T1 sequence (Q8TDV5 whole entry)

[3] = molecular target: T3, Glucose-dependent insulinotropic receptor (Rattus norvegicus, UniProt Q7TQN8); assay: Agonist activity at rat GPR119 by HTRF cAMP assay; type: functional
T3 sequence (Q7TQN8 whole entry): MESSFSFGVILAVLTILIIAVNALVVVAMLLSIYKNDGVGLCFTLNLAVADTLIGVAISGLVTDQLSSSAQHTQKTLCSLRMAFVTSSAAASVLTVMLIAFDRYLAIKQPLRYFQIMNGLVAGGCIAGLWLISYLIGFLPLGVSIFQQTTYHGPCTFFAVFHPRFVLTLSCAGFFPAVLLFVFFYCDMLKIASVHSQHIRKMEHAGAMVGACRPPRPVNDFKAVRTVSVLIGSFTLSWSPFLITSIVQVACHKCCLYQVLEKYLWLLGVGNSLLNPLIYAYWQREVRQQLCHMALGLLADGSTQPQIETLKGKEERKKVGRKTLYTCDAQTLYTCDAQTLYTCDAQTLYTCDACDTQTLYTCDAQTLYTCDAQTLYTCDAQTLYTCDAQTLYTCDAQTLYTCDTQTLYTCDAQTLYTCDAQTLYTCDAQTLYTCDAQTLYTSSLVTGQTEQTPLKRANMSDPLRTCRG

[4] = molecular target: T4, Glucose-dependent insulinotropic receptor (Rattus norvegicus) (UniProt Q7TQN8); assay: Agonist activity at rat GPR119 by HTRF cAMP assay relative to AR231453; type: functional
T4 sequence (whole entry): T3 sequence (Q7TQN8 whole entry)

[5] = molecular target: T1, Glucose-dependent insulinotropic receptor; assay: Agonist activity at human GPR119 by serum shift assay
Outline: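 HTRF cAMP read-out with cells plated overnight; growth medium swapped for fetal bovine serum-containing medium. Compounds serially diluted in DMSO, then in PBS with IBMX and 0.1% BSA to 2× concentration (1% DMSO) before addition. Potency compared with and without serum.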

[6] = Half life in human liver microsomes; type: ADME
[7] = Half life in rat liver microsomes; type: ADME
[8] = Half life in mouse liver microsomes; type: ADME
Mus musculus [9] = assay: Antidiabetic activity in normoglycemic 129SVE mouse assessed as […] administered 30 mins prior to glucose challenge measured over 120 mins by OGTT; type: functional, organism-based
Mus musculus [10] = assay: Antidiabetic activity in normoglycemic 129SVE mouse assessed as suppression of plasma glucose AUC at 3 mg/kg, po administered 30 mins prior to glucose challenge measured over 120 mins by OGTT; type: functional, organism-based
Rattus norvegicus [11] = assay: Antidiabetic activity in Zucker diabetic fatty rat assessed as suppression of plasma glucose AUC at 3 mg/kg administered 60 mins prior to glucose challenge by OGTT relative to vehicle-treated control; type: functional
Mus musculus [12] = assay: In vivo activation of GPR119 in normoglycemic 129SVE mouse assessed as increase in GIP level in plasma at 30 mg/kg, po measured after 45 mins relative to vehicle-treated control; type: functional, organism-based
Outline: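 Normoglycemic male 129SVE mice dosed orally (3 and 30 mg/kg); plasma GIP measured 45 min after dosing versus vehicle-treated controls; AR231453 at 30 mg/kg as reference agonist.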

Rattus norvegicus [13] = species on record: Rattus norvegicus; assay: Toxicity in rat assessed as physical mobility impairment; type: organism-based; conditions: in vivo

Compound | EC50 [1] [nM] | Emax [2] [%] | EC50 [3] [nM] | Emax [4] [%] | also measured
Cc1nc(S(C)(=O)=O)ccc1O[C@H]1CC[C@H](OC2CCN(C(=O)OC(C)C)CC2)CC1 | 11 | 108 | 89 | 114 | –
CS(=O)(=O)c1cnc(O[C@H]2CC[C@H](OC3CCN(CC4(F)CCCC4)CC3)CC2)cn1 | 101 | – | 922 | 119 | –
CC(C)(C)OC(=O)N1CCC(OC2CCCC(Oc3ccc(S(C)(=O)=O)cc3)C2)CC1 (mixture of isomers) | > 100000 | – | – | – | –
Cc1nc(S(C)(=O)=O)ccc1Oc1ncnc(OC2CCN(C(=O)OC3(C)CC3)CC2)c1F | – | 94 | – | 93 | –
CC(C)(C)OC(=O)N1CCC(O[C@H]2CC[C@H](Oc3ccc(S(C)(=O)=O)cn3)CC2)CC1 | 47 | 111 | 110 | 108 | –
CC(C)(C)OC(=O)N1CCC(O[C@H]2CC[C@@H](Oc3ccc(S(C)(=O)=O)cc3)CC2)CC1 | – | 120 | 1390 | 121 | –
CS(=O)(=O)c1cnc(O[C@H]2CC[C@H](OC3CCN(CC4(C(F)(F)F)CCCC4)CC3)CC2)cn1 | 48.8 | 37 | 101 | 88 | –
N[C@@H](CC(=O)N1CCn2c(nnc2C(F)(F)F)C1)Cc1cc(F)c(F)cc1F [SITAGLIPTIN] | – | – | – | – | Activity (Mus musculus [10]): Active; Activity (Rattus norvegicus [11]): 57%
CC(C)(C)OC(=O)N1CCC(O[C@H]2CC[C@H](Oc3ccc(S(C)(=O)=O)cc3)CC2)CC1 | 16.1 | 115 | 94 | 120 | –
CC(C)S(=O)(=O)c1cnc(O[C@H]2CC[C@H](OC3CCN(C(=O)OC(C)(C)C)CC3)CC2)cn1 | 18.5 | 109 | 54 | 128 | –
CC(C)(C)OC(=O)N1CCC(OC2CCC(Oc3ccc(S(C)(=O)=O)cc3)CC2)CC1 (mixture of isomers) | > 200 | – | – | – | –
CC(C)c1noc(C2CCN(c3ncnc(Nc4ccc(S(C)(=O)=O)cc4F)c3[N+](=O)[O-])CC2)n1 | – | – | – | – | Activity (Mus musculus [12]): Active
CS(=O)(=O)c1cnc(O[C@H]2CC[C@H](OC3CCN(C(=O)C4(C(F)(F)F)CC4)CC3)CC2)cn1 | 107 | 107 | 1380 | 140 | –
CC(C)(C)OC(=O)N1CCC(O[C@H]2CC[C@H](Oc3cnc(S(C)(=O)=O)cn3)CC2)CC1 | 5.9 | 110 | 64 | 110 | EC50 [5]: 94 nM
CS(=O)(=O)c1cnc(O[C@H]2CC[C@H](OC3CCN(C(=O)Oc4ccccc4)CC3)CC2)cn1 | 9.6 | 116 | 71.8 | 104 | –
CS(=O)(=O)c1cnc(O[C@H]2CC[C@H](OC3CCN(C(=O)OC(C(F)(F)F)C(F)(F)F)CC3)CC2)cn1 | 1.2 | 104 | 10.9 | 121 | EC50 [5]: 45.2 nM; half-life [6]: > 1 h; half-life [7]: > 1 h; half-life [8]: > 1 h; Activity (Rattus norvegicus [13]): Dose-dependent effect
CS(=O)(=O)c1cnc(O[C@H]2CC[C@H](OC3CCN(CC(F)(F)F)CC3)CC2)cn1 | 776 | 91 | 1960 | 105 | –
CC(C)OC(=O)N1CCC(O[C@H]2CC[C@H](Oc3cnc(S(C)(=O)=O)cn3)CC2)CC1 | 13.7 | 110 | 119 | 120 | EC50 [5]: 92.7 nM; half-life [6]: > 1 h; half-life [7]: > 1 h; half-life [8]: > 1 h
CC(C)OC(=O)N1CCC(O[C@H]2CC[C@H](Oc3ccc(S(C)(=O)=O)nc3)CC2)CC1 | 13 | 101 | 201 | 125 | –
CC1(OC(=O)N2CCC(O[C@H]3CC[C@H](Oc4cnc(S(C)(=O)=O)cn4)CC3)CC2)CC1 | 25.9 | 118 | 138 | 123 | –
CC(C)(C)OC(=O)N1CCC(O[C@H]2CC[C@H](Oc3ccc(S(C)(=O)=O)c(F)c3)CC2)CC1 | 52 | 106 | 167 | 109 | –
COc1c(Nc2ccc(S(C)(=O)=O)nc2C)ncnc1OC1CCN(C(=O)OC(C)C)CC1 | – | 75 | – | 89 | –
CS(=O)(=O)c1cnc(O[C@H]2CC[C@H](OC3CCN(CC4(C(F)(F)F)CC4)CC3)CC2)cn1 | 62.6 | 116 | 163 | 124 | half-life [6]: 0.35 h; half-life [7]: > 1 h; half-life [8]: 0.617 h
C[C@@H](CF)OC(=O)N1CCC(O[C@H]2CC[C@H](Oc3cnc(S(C)(=O)=O)cn3)CC2)CC1 | 31.1 | 105 | 356 | 123 | –
Cc1nc(O[C@H]2CC[C@H](OC3CCN(C(=O)OC(C)(C)C)CC3)CC2)ccc1C(=O)N(C)C | 262 | 121 | 400 | 111 | –

Now from value to compound, other results behind:

EC50 [1] [nM] | Emax [2] [%] | EC50 [3] [nM] | Emax [4] [%] | Compound | also measured
4.8 | 112 | 49.9 | 125 | C[C@H](OC(=O)N1CCC(O[C@H]2CC[C@H](Oc3cnc(S(C)(=O)=O)cn3)CC2)CC1)C(F)(F)F | EC50 [5]: 53 nM; half-life [6]: > 1 h; half-life [7]: > 1 h; half-life [8]: > 1 h; Activity (Mus musculus [9]): inactive
54.8 | 96 | 80 | 99 | CS(=O)(=O)c1cnc(O[C@H]2CC[C@H](OC3CCN(CC4(C(F)(F)F)CCC4)CC3)CC2)cn1 | –
651 | 97 | 1160 | 86 | CC(C)(C)OC(=O)N1CCC(O[C@H]2CC[C@H](Oc3ccc(S(C)(=O)=O)nn3)CC2)CC1 | –
427 | 105 | 1500 | 109 | CS(=O)(=O)c1cnc(O[C@H]2CC[C@H](OC3CCN(C(=O)OC4CCOC4)CC3)CC2)cn1 (stereo not given in full) | –
38.4 | 95 | 108 | 124 | CS(=O)(=O)c1cnc(O[C@H]2CC[C@H](OC3CCN(C(=O)C4(C(F)(F)F)CCCC4)CC3)CC2)cn1 | –
8.3 | 110 | 28.4 | 100 | CC(C)(C)OC(=O)N1CCC(O[C@H]2CC[C@H](Oc3cnc(C#N)cn3)CC2)CC1 | EC50 [5]: 144 nM
65.1 | 114 | 467 | 128 | CS(=O)(=O)c1cnc(O[C@H]2CC[C@H](OC3CCN(C(=O)OC(CF)CF)CC3)CC2)cn1 | half-life [6]: > 1 h; half-life [7]: > 1 h; half-life [8]: > 1 h
8.5 | 113 | 61 | 119 | CC(C)(C)OC(=O)N1CCC(O[C@H]2CC[C@H](Oc3ccc(S(C)(=O)=O)cc3F)CC2)CC1 | EC50 [5]: 227 nM
5.3 | 107 | 66.9 | 126 | CCC(F)(F)C(=O)N1CCC(O[C@H]2CC[C@H](Oc3cnc(S(C)(=O)=O)cn3)CC2)CC1 | EC50 [5]: 28.7 nM; half-life [6]: > 1 h; half-life [7]: > 1 h; half-life [8]: 0.05 h
36.8 | 108 | 317 | 115 | C[C@H](CF)OC(=O)N1CCC(O[C@H]2CC[C@H](Oc3cnc(S(C)(=O)=O)cn3)CC2)CC1 | –
8.6 | 116 | 45 | 106 | CC(C)(C)OC(=O)N1CCC(O[C@H]2CC[C@H](Oc3ccc(C#N)cc3)CC2)CC1 | EC50 [5]: 334 nM
